Key:
HCT-116 cells = experiment: MTT anticancer assay on colorectal cancer cell line HCT-116; format: cell-based, human; settings: for SI (selectivity index): HCT-116 cells over normal colonocytes; for IC50: Homo sapiens, HCT-116, 72 h, read-out: IC50 HCT-116, MTT, 72 h, mean ± SEM
How it was run: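 MTT viability assay on human colorectal carcinoma HCT-116 cells exposed to test compounds. Data are mean ± SEM of three measurements. Differences between treatments were tested by one-way ANOVA with Tukey's test, with significance at p < 0.05.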

normal colonocyte = experiment: MTT cytotoxicity on normal colonic epithelial cells; format: cell-based, rat; settings: concentration at 100% cell viability (safe dose), 72 h, mean ± SEM
How it was run: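 Normal colonic epithelial cells were isolated by the Follmann & Birkner method, with modifications. Cytotoxicity of test compounds on these colonocytes was measured by MTT assay to define safe concentrations. Data are mean ± SEM of three measurements. Differences were tested by one-way ANOVA with Tukey's test, with significance at p < 0.05.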

HCT-116 cell line = settings: read-out: IC50 cytotoxicity HCT-116 cell line; cited from earlier work

Compound | SI (selectivity index) (HCT-116 cells) | IC50 (HCT-116 cells) | EC100 normal colonocyte (normal colonocyte) | fold lower anticancer activity than compound 20 (HCT-116 cells; HCT-116 IC50, compared to 20) | IC50 (HCT-116 cell line)
O=c1c(Cc2ccccc2)nc2ccccc2n1Cc1cn(-c2ccc(I)cc2)nn1 [Compound 15] | 3.244 | 135 ± 9 nM | 0.103 ± 0.008 µM | – | –
O=c1c(Cc2ccccc2)nc2ccccc2n1Cc1cn(-c2ccc(O)cc2)nn1 [Compound 16] | 5.000 | 222 nM | 0.556 ± 0.031 µM | – | –
O=C(O)CNC(=O)c1ccc(-n2cc(Cn3c(=O)c(Cc4ccccc4)nc4ccccc43)nn2)cc1 [Compound 17] | 3.263 | 114 ± 1 nM | 0.169 ± 0.036 µM | – | –
CC(=O)c1ccc(-n2cc(Cn3c(=O)c(Cc4ccccc4)nc4ccccc43)nn2)cc1 [Compound 18] | 10.633 | 218 nM | 0.212 ± 0.010 µM | – | –
CC(=O)NS(=O)(=O)c1ccc(-n2cc(Cn3c(=O)c(Cc4ccccc4)nc4ccccc43)nn2)cc1 [Compound 19] | 1.211 | 331 ± 4 nM | 0.150 ± 0.015 µM | 4.6 fold | –
COc1cccc2c1C(=O)c1c(O)c3c(c(O)c1C2=O)C[C@@](O)(C(=O)CO)C[C@@H]3O[C@H]1C[C@H](N)[C@H](O)[C@H](C)O1 [DOX, doxorubicin, reference compound] | 0.357 | 761 ± 50 nM | 0.074 ± 0.008 µM | – | 9630 nM
CNC(=O)c1cc(Oc2ccc(NC(=O)Nc3ccc(Cl)c(C(F)(F)F)c3)cc2)ccn1 [sorafenib] | – | – | – | – | 9400 nM
